Test system: SARS-CoV-2
Experiment: Antiviral activity against pseudovirus SARS-CoV-2 spike protein infected in HEK-293T cells overexpressing ACE2 assessed as inhibition on pseudovirus infection incubated for 52 hrs by luminescence based microplate reader analysis
Type: functional, organism-based
Conditions: Severe acute respiratory syndrome coronavirus 2, HEK-293T
Procedure, shortened: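 HEK-293T-ACE2h cells were pre-incubated with compound in DMEM for 2 h, then inoculated with luciferase-reporter spike pseudovirus plus 2-fold compound for about 2 h at 37 °C. The inoculum was replaced with fresh DMEM and cells were kept 48 h at 37 °C, then lysed. Luciferase luminescence was read, with virus-only cells set as 100%, and IC50 was computed.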

Row | Compound | IC50
1 | C=CCc1cc(-c2cc(CC=C)c3oc(SCc4nnc(-c5ccc(Cl)cc5)o4)nc3c2)c2oc(SCc3nnc(-c4ccc(Cl)cc4)o3)nc2c1 | > 100 µM
2 | C=CCc1cc(-c2cc(CC=C)c3oc(SCc4nnc(-c5ccccc5Br)o4)nc3c2)c2oc(SCc3nnc(-c4ccccc4Br)o3)nc2c1 | > 100 µM
3 | C=CCc1cc(-c2cc(CC=C)c3oc(SCc4nnc(-c5ccc(C)cc5)o4)nc3c2)c2oc(SCc3nnc(-c4ccc(C)cc4)o3)nc2c1 | > 100 µM
4 | C=CCc1cc(-c2cc(CC=C)c3oc(SCc4nnc(-c5ccc(Br)cc5)o4)nc3c2)c2oc(SCc3nnc(-c4ccc(Br)cc4)o3)nc2c1 | > 100 µM
5 | C=CCc1cc(-c2cc(CC=C)c3oc(SCc4nnc(-c5cccc(F)c5)o4)nc3c2)c2oc(SCc3nnc(-c4cccc(F)c4)o3)nc2c1 | > 100 µM
6 | C=CCc1cc(CSc2nnc(-c3ccccc3)o2)c(O)c(-c2ccc(O)c(CC=C)c2)c1 | 17 µM
7 | C=CCc1ccc(O)c(-c2ccc(O)c(CC=C)c2)c1 [HONOKIOL] | > 50 µM
8 | C=CCc1cc(-c2cc(CC=C)c3oc(SCc4nnc(-c5cccc(Cl)c5)o4)nc3c2)c2oc(SCc3nnc(-c4cccc(Cl)c4)o3)nc2c1 | > 100 µM
9 | C=CCc1cc(-c2cc(CC=C)c3oc(SCc4nnc(-c5ccccc5C)o4)nc3c2)c2oc(SCc3nnc(-c4ccccc4C)o3)nc2c1 | > 100 µM
10 | C=CCc1cc(-c2cc(CC=C)c3oc(SCc4nnc(-c5ccc(F)cc5)o4)nc3c2)c2oc(SCc3nnc(-c4ccc(F)cc4)o3)nc2c1 | > 100 µM
11 | C=CCc1cc(-c2cc(CC=C)c3oc(SCc4nnc(-c5cccc(Br)c5)o4)nc3c2)c2oc(SCc3nnc(-c4cccc(Br)c4)o3)nc2c1 | > 100 µM
12 | C=CCc1cc(-c2cc(CC=C)c3oc(SCc4nnc(-c5ccccc5F)o4)nc3c2)c2oc(SCc3nnc(-c4ccccc4F)o3)nc2c1 | > 100 µM
13 | C=CCc1cc(CSc2nnc(-c3cccnc3)o2)c(O)c(-c2ccc(O)c(CC=C)c2)c1 | 45.6 µM
14 | C=CCc1cc(-c2cc(CC=C)c3oc(SCc4nnc(-c5cccc(OC)c5)o4)nc3c2)c2oc(SCc3nnc(-c4cccc(OC)c4)o3)nc2c1 | > 100 µM
15 | C=CCc1cc(-c2cc(CC=C)c3oc(SCc4nnc(-c5ccccc5OC)o4)nc3c2)c2oc(SCc3nnc(-c4ccccc4OC)o3)nc2c1 | > 100 µM
16 | C=CCc1cc(-c2cc(CC=C)c3oc(SCc4nnc(-c5ccccc5Cl)o4)nc3c2)c2oc(SCc3nnc(-c4ccccc4Cl)o3)nc2c1 | 84.4 µM
17 | C=CCc1cc(CSc2nnc(-c3ccccc3Cl)o2)c(O)c(-c2ccc(O)c(CC=C)c2)c1 | 85.2 µM
18 | C=CCc1cc(CSc2nnc(-c3ccccc3F)o2)c(O)c(-c2ccc(O)c(CC=C)c2)c1 | > 100 µM
19 | C=CCc1cc(CSc2nnc(-c3ccccc3C)o2)c(O)c(-c2ccc(O)c(CC=C)c2)c1 | > 100 µM
20 | C=CCc1cc(-c2cc(CC=C)c3oc(SCc4nnc(-c5ccccc5)o4)nc3c2)c2oc(SCc3nnc(-c4ccccc4)o3)nc2c1 | > 100 µM
21 | C=CCc1cc(-c2cc(CC=C)c3oc(SCc4nnc(-c5cccc(C)c5)o4)nc3c2)c2oc(SCc3nnc(-c4cccc(C)c4)o3)nc2c1 | > 100 µM
22 | C=CCc1cc(-c2cc(CC=C)c3oc(SCc4nnc(-c5ccc(OC)cc5)o4)nc3c2)c2oc(SCc3nnc(-c4ccc(OC)cc4)o3)nc2c1 | > 100 µM

From ChEMBL document CHEMBL5126577, “Discovery of honokiol thioethers containing 1,3,4-oxadiazole moieties as potential α-glucosidase and SARS-CoV-2 entry inhibitors” (Bioorg Med Chem, 2022)
